From ChEMBL document CHEMBL5032502, “Syntheses, Biological Evaluations, and Mechanistic Studies of Benzo[c][1,2,5]oxadiazole Derivatives as Potent PD-L1 Inhibitors with In Vivo Antitumor Activity” (J Med Chem, 2021)
Active and inactive are the calls of the source. The rule behind the calls is not given here.

Columns and labels:
MC-38 [1] = experiment: Antitumor activity against mouse MC38 cells implanted in C57BL/6 mouse assessed as tumor growth inhibition at 300 mg/kg, po measured after 14 days; assay type: functional; details: MC-38, po, 336 h, time 14 day, read-out: TGI
[2] = Toxicity in C57BL/6 mouse assessed as effect on AST level at 2000 mg/kg, po observed for 30 days; assay type: organism-based; details: in vivo, 720 h, time 30 day
MC-38 [3] = experiment: Antitumor activity against mouse MC38 cells xenografted in C57BL/6 mouse assessed as reduction in macrophages at 25 mg/kg, po by flow cytometry analysis; assay type: functional, organism-based
How it was run: (§1)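 Tumours taken from PD-L1-humanized mice carrying MC38-hPD-L1 tumours and dosed orally at 5 or 25 mg/kg daily. Tissue digested to single cells, red cells lysed with ACK buffer, Fc blocked. Surface stain 60 min for CD45, CD3, CD4, CD8, CD335, CD11b, Ly6G, Ly6C and F4/80, with a viability dye. Intracellular FOXP3 stain after permeabilization. Mean ± SEM, n = 7−8, one-way ANOVA.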

[4] = Toxicity in C57BL/6 mouse assessed as effect on creatinine kinase level at 2000 mg/kg, po observed for 30 days; assay type: organism-based; details: in vivo, 720 h, time 30 day
[5] = Tmax in Sprague-Dawley rat at 45 mg/kg, po measured upto 24 hrs by LC-MS analysis; assay type: ADME, organism-based; details: in vivo
How it was run: (§2)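 Male Sprague-Dawley rats or C57BL/6 mice fasted 12 h before dosing, given oral (po) or intravenous (iv) doses. Plasma levels measured by LC-MS. Parameters reported as mean ± SEM, n = 3.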

[6] = Cmax in C57BL/6 mouse at 2 mg/kg, iv measured upto 24 hrs by LC-MS analysis; assay type: ADME, organism-based; parameters: route intravenous, dose 2 mg/kg, time <=24; details: in vivo
How it was run: (§3)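 Male animals fasted 12 h before dosing. Plasma levels measured by LC-MS, with the prodrug quantified as the parent acid. Mean ± SEM, n = 3.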

[7] = Oral bioavailability in C57BL/6 mouse at 10 mg/kg measured upto 24 hrs by LC-MS analysis; assay type: ADME, organism-based; details: in vivo; how it was run: as §2
MC-38 [8] = experiment: Antitumor activity against mouse MC38 cells xenografted in C57BL/6 mouse assessed as increase in NK cells at 25 mg/kg, po by flow cytometry analysis; assay type: functional, organism-based; how it was run: as §1
MC-38 [9] = experiment: Antitumor activity against PD-L1 humanized mouse MC38 cells implanted in PD-L1 humanized C57BL/6 mouse assessed as tumor growth inhibition at 25 mg/kg, po measured after 30 days; assay type: functional; details: MC-38, po, 720 h, time 30 day, read-out: TGI
How it was run: (§4)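 PD-L1-humanized C57BL/6 mice given 1 × 10⁶ MC38-hPD-L1(Tg)-mPDL1(KO) cells in the right flank. Once tumours reached 50 mm³, randomized into three groups: CMC-Na vehicle, 25 or 50 mg/kg by daily oral gavage for 30 days. TGI from mean tumour volume of treated versus vehicle groups. n = 6.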

MC-38 [10] = experiment: Antitumor activity against mouse MC38 cells implanted in C57BL/6 mouse assessed as tumor growth inhibition at 300 mg/kg, po measured after 18 days; assay type: functional; details: MC-38, po, 432 h, time 18 day, read-out: TGI
How it was run: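 Female C57BL/6J mice, 8 weeks old, injected dorsally with 1 × 10⁶ MC38 cells in PBS. At 50 mm³, randomized to CMC-Na vehicle, 50, 150 or 300 mg/kg by daily oral gavage. Tumours measured every two days, volume = 0.5 × L × W². Sacrifice after 18 days of treatment. TGI = (1 − Vt/Vv) × 100. n = 8−10.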

MC-38 [11] = experiment: Antitumor activity against mouse MC38 cells xenografted in C57BL/6 mouse assessed as increase in CD3 positive T cells at 25 mg/kg, po by flow cytometry analysis; assay type: functional, organism-based; how it was run: as §1
[12] = Toxicity in C57BL/6 mouse assessed as effect on ALT level at 2000 mg/kg, po observed for 30 days; assay type: organism-based; details: in vivo, 720 h, time 30 day
[13] = AUC (0 to t) in Sprague-Dawley rat at 45 mg/kg, po measured upto 24 hrs by LC-MS analysis; assay type: ADME, organism-based; parameters: route oral, dose 45 mg/kg, time <=24; details: in vivo; how it was run: as §3
[14] = Acute toxicity in C57BL/6 mouse assessed as mortality at 2000 mg/kg, po observed for 30 days; assay type: organism-based; details: in vivo, 720 h, time 30 day
How it was run: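 Healthy C57BL/6 mice got a single oral 2000 mg/kg dose. Mortality and body weight were then recorded over a 30-day observation period.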

MC-38 [15] = experiment: Antitumor activity against mouse MC38 cells xenografted in C57BL/6 mouse assessed as reduction in mMDSC cells at 25 mg/kg, po by flow cytometry analysis; assay type: functional, organism-based; how it was run: as §1
[16] = Half life in C57BL/6 mouse at 10 mg/kg, po measured upto 24 hrs by LC-MS analysis; assay type: ADME, organism-based; details: in vivo; how it was run: as §3
B16-F10 [17] = experiment: Antitumor activity against mouse B16-F10 cells implanted in C57BL/6 mouse assessed as tumor growth inhibition at 45 mg/kg, po measured after 18 days; assay type: functional; details: 432 h, time 18 day, read-out: TGI
How it was run: (§5)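 Female C57BL/6J mice, 8 weeks old, injected dorsally with 1 × 10⁶ B16-F10 cells in PBS. Daily oral gavage started the same day (day 1), in 0.5% CMC-Na vehicle. Tumour size and body weight recorded daily, volume = 0.5 × L × W². Sacrifice on day 18, tumours excised and weighed. TGI = (1 − Vt/Vv) × 100.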

B16-F10 [18] = experiment: Antitumor activity against mouse B16-F10 cells implanted in C57BL/6 mouse assessed as tumor growth inhibition at 15 mg/kg, po measured after 18 days; assay type: functional; details: 432 h, time 18 day, read-out: TGI; how it was run: as §5
[19] = Cmax in C57BL/6 mouse at 10 mg/kg, po measured upto 24 hrs by LC-MS analysis; assay type: ADME, organism-based; parameters: route oral, dose 10 mg/kg, time <=24; details: in vivo; how it was run: as §3
MC-38 [20] = experiment: Antitumor activity against mouse MC38 cells implanted in C57BL/6 mouse assessed as tumor growth inhibition at 150 mg/kg, po measured after 14 days; assay type: functional; details: MC-38, po, 336 h, time 14 day, read-out: TGI
[21] = Subacute toxicity in C57BL/6 mouse assessed as organ weight change po observed for 30 days; details: in vivo, 720 h
MC-38 [22] = experiment: Antitumor activity against PD-L1 humanized mouse MC38 cells implanted in PD-L1 humanized C57BL/6 mouse assessed as tumor growth inhibition at 5 mg/kg, po measured after 27 days; assay type: functional; details: MC-38, po, 648 h, time 27 day, read-out: TGI
How it was run: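 Female PD-L1-humanized C57BL/6 mice, 6 weeks old, injected in the right flank with 1 × 10⁶ MC38-hPD-L1(Tg)-mPDL1(KO) cells in PBS. At 50 mm³ tumours, animals randomized to 0.5% CMC-Na vehicle or drug by daily oral gavage. Tumours measured twice weekly, volume = 0.5 × L × W². Sacrifice on day 27. TGI = (1 − Vt/Vv) × 100. n = 8.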

MC-38 [23] = experiment: Antitumor activity against PD-L1 humanized mouse MC38 cells implanted in PD-L1 humanized C57BL/6 mouse assessed as tumor growth inhibition at 50 mg/kg, po measured after 30 days; assay type: functional; details: MC-38, po, 720 h, time 30 day, read-out: TGI; how it was run: as §4
[24] = Tmax in C57BL/6 mouse at 2 mg/kg, iv measured upto 24 hrs by LC-MS analysis; assay type: ADME, organism-based; details: in vivo; how it was run: as §2
[25] = Half life in Sprague-Dawley rat at 45 mg/kg, po measured upto 24 hrs by LC-MS analysis; assay type: ADME, organism-based; details: in vivo; how it was run: as §3
B16-F10 [26] = experiment: Antitumor activity against mouse B16-F10 cells implanted in C57BL/6 mouse assessed as tumor weight at 45 mg/kg, po measured after 18 days (reference value: 1.76 gm); assay type: functional; details: time 18 day; how it was run: as §5

CCOC(=O)[C@@H](CO)NCc1cc(Cl)c(OCc2cccc(-c3ccccc3)c2Br)cc1OCc1ccc2nonc2c1.Cl
inhibition in vivo at 300 mg/kg (MC-38 [1]): 36.5% | Activity [2]: Non-Toxic | Activity (MC-38 [3]): Active | Activity [4]: Non-Toxic | Tmax [5]: 4 h | Cmax [6]: 2820 ng/mL | bioavailability [7]: 7.7% | Activity (MC-38 [8]): Active | inhibition in vivo at 25 mg/kg (MC-38 [9]): 44.2% | inhibition in vivo at 300 mg/kg (MC-38 [10]): 48.9% | Activity (MC-38 [11]): Active | Activity [12]: Non-Toxic | AUC(0-t) at 24 h [13]: 2860 ng·h/mL | Activity [14]: Non-Toxic | Activity (MC-38 [15]): Active | half-life [16]: 1.55 h | inhibition in vivo at 45 mg/kg (B16-F10 [17]): 70.7% | inhibition in vivo at 15 mg/kg (B16-F10 [18]): 45.8% | Cmax [19]: 150 ng/mL | inhibition in vivo at 150 mg/kg (MC-38 [20]): 58.2% | Activity [21]: Non-Toxic | inhibition in vivo at 5 mg/kg (MC-38 [22]): 19.3% | inhibition in vivo at 50 mg/kg (MC-38 [23]): 30.8% | Tmax [24]: 4.8 min | half-life [25]: 3.43 h | Activity (B16-F10 [26]): 0.79 g
